Assay results taken from ChEMBL document CHEMBL1156239, “Synthesis, anticonvulsant and antimicrobial activities of some new 2-acetylnaphthalene derivatives” (Bioorg Med Chem, 2010).
≈ marks a conversion by molar mass, not a printed value. Calls of active or inactive are those of the source. No cut-off for these calls is given here.

Tests used:
Staphylococcus aureus = assay: Antibacterial activity against Staphylococcus aureus ATCC 25923 after 24 hrs by broth microdilution method; assay type: functional; details: ATCC 25923, 24 h
Outline: (§1)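 Broth microdilution in Mueller Hinton broth; compound stocks in DMSO, diluted into test medium. Plates incubated at 35 °C and read visually after 24 h. MIC taken as lowest concentration preventing visible growth. Ampicillin reference.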

Enterococcus faecalis = assay: Antibacterial activity against Enterococcus faecalis ATCC 29212 after 24 hrs by broth microdilution method; assay type: functional; details: ATCC 29212, 24 h; outline: as §1
Escherichia coli = assay: Antibacterial activity against Escherichia coli ATCC 25922 after 24 hrs by broth microdilution method; assay type: functional; details: ATCC 25922, 24 h; outline: as §1
Pseudomonas aeruginosa = assay: Antibacterial activity against Pseudomonas aeruginosa ATCC 27853 after 24 hrs by broth microdilution method; assay type: functional; details: ATCC 27853, 24 h; outline: as §1
Pichia kudriavzevii = assay: Antifungal activity against Candida krusei ATCC 6258 after 48 hrs by broth microdilution method; assay type: functional; details: ATCC 6258, 48 h
Candida parapsilosis = assay: Antifungal activity against Candida parapsilosis ATCC 22019 after 48 hrs by broth microdilution method; assay type: functional; details: Lodderomyces parapsilosis, ATCC 22019, 48 h
Mus musculus [1] = assay: Anticonvulsant activity in CF1 mouse assessed as inhibition of maximal electroshock-induced seizures at 30 mg/kg, ip after 0.5 hrs; assay type: functional, organism-based; parameters: dose 30 mg/kg
Outline: (§2)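 Male albino CF#1 mice (18–25.5 g), compound suspended in 0.5% methylcellulose, given ip 0.5 h or 4 h before test. Eyes treated with 0.5% tetracaine HCl in saline; corneal-type MES at 60 Hz, 50 mA for 0.2 s; protection scored as animals protected/tested.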

Mus musculus [2] = assay: Anticonvulsant activity in CF1 mouse assessed as inhibition of maximal electroshock-induced seizures at 100 mg/kg, ip after 0.5 hrs; assay type: functional, organism-based; parameters: dose 100 mg/kg; outline: as §2
Mus musculus [3] = assay: Anticonvulsant activity in CF1 mouse assessed as inhibition of maximal electroshock-induced seizures at 30 mg/kg, ip after 4 hrs; assay type: functional, organism-based; parameters: dose 30 mg/kg; outline: as §2
Mus musculus [4] = assay: Anticonvulsant activity in CF1 mouse assessed as inhibition of maximal electroshock-induced seizures at 300 mg/kg, ip after 4 hrs; assay type: functional, organism-based; parameters: dose 300 mg/kg; outline: as §2
Mus musculus [5] = assay: Neurotoxicity in CF1 mouse at 30 mg/kg, ip after 0.5 hrs by rotarod test; assay type: toxicity, organism-based; parameters: dose 30 mg/kg, route intraperitoneal; details: in vivo
Outline: (§3)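 Male albino CF#1 mice (18–25.5 g) dosed ip with compound suspended in 0.5% methylcellulose, 0.5 h or 4 h before testing; neurotoxicity assessed by rotarod, scored as number toxic/number tested.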

Mus musculus [6] = assay: Neurotoxicity in CF1 mouse assessed as ability to grasp rotarod at 300 mg/kg, ip after 0.5 hrs by rotarod test; assay type: toxicity, organism-based; parameters: dose 300 mg/kg, route intraperitoneal; details: in vivo; outline: as §3
Mus musculus [7] = assay: Neurotoxicity in CF1 mouse assessed as muscle spasms at 300 mg/kg, ip after 0.5 hrs by rotarod test; assay type: toxicity, organism-based, Muscle tissue; parameters: dose 300 mg/kg, route intraperitoneal; details: in vivo
Mus musculus [8] = assay: Neurotoxicity in CF1 mouse assessed as mortality at 300 mg/kg, ip after 0.5 hrs by rotarod test; assay type: toxicity, organism-based; parameters: dose 300 mg/kg, route intraperitoneal; details: in vivo
Outline: (§4)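 Male albino CF#1 mice (18–25.5 g), free access to food and water except during testing, under NINDS Anticonvulsant Screening Program procedures. Compounds were suspended in 0.5% methylcellulose and given ip. Neurotoxicity was scored by rotarod 0.5 h and 4 h after dosing, at screening doses of 30, 100 or 300 mg/kg. Results are reported as affected/tested animals.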

Mus musculus [9] = assay: Neurotoxicity in CF1 mouse at 30 mg/kg, ip after 4 hrs by rotarod test; assay type: toxicity, organism-based; parameters: dose 30 mg/kg, route intraperitoneal; details: in vivo; outline: as §3
Mus musculus [10] = assay: Neurotoxicity in CF1 mouse at 100 mg/kg, ip after 4 hrs by rotarod test; assay type: toxicity, organism-based; parameters: dose 100 mg/kg, route intraperitoneal; details: in vivo; outline: as §3
Mus musculus [11] = assay: Neurotoxicity in CF1 mouse at 300 mg/kg, ip after 4 hrs by rotarod test; assay type: toxicity, organism-based; parameters: dose 300 mg/kg, route intraperitoneal; details: in vivo; outline: as §3
Rattus norvegicus [12] = assay: Anticonvulsant activity in Sprague-Dawley rat assessed as inhibition of maximal electroshock-induced seizures at 30 mg/kg, po after 0.25 hrs; assay type: functional, organism-based; parameters: dose 30 mg/kg
Outline: (§5)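 Male albino Sprague-Dawley rats (105–130 g) given a single oral 30 mg/kg dose suspended in 0.5% methylcellulose; MES (60 Hz, 150 mA, 0.2 s, tetracaine-anesthetized eyes) at 0.25, 0.5, 1, 2 and 4 h; 4 rats per time point; scored protected/tested.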

Rattus norvegicus [13] = assay: Neurotoxicity in Sprague-Dawley rat at 30 mg/kg, po after 0.25 hrs by rotarod test; assay type: toxicity, organism-based; parameters: dose 30 mg/kg, route oral; details: in vivo
Rattus norvegicus [14] = assay: Neurotoxicity in Sprague-Dawley rat at 30 mg/kg, po after 0.5 hrs by rotarod test; assay type: toxicity, organism-based; parameters: dose 30 mg/kg, route oral; details: in vivo
Rattus norvegicus [15] = assay: Neurotoxicity in Sprague-Dawley rat at 30 mg/kg, po after 1 hr by rotarod test; assay type: toxicity, organism-based; parameters: dose 30 mg/kg, route oral; details: in vivo
Rattus norvegicus [16] = assay: Neurotoxicity in Sprague-Dawley rat at 30 mg/kg, po after 2 hrs by rotarod test; assay type: toxicity, organism-based; parameters: dose 30 mg/kg, route oral; details: in vivo
Rattus norvegicus [17] = assay: Neurotoxicity in Sprague-Dawley rat at 30 mg/kg, po after 4 hrs by rotarod test; assay type: toxicity, organism-based; parameters: dose 30 mg/kg, route oral; details: in vivo
Rattus norvegicus [18] = assay: Anticonvulsant activity in Sprague-Dawley rat assessed as inhibition of maximal electroshock-induced seizures at 30 mg/kg, ip; assay type: functional, organism-based; parameters: dose 30 mg/kg
Mus musculus [19] = assay: Anticonvulsant activity in CF1 mouse assessed as inhibition of maximal electroshock-induced seizures at 300 mg/kg, ip after 0.5 hrs; assay type: functional, organism-based; parameters: dose 300 mg/kg; outline: as §2
Mus musculus [20] = assay: Neurotoxicity in CF1 mouse at 100 mg/kg, ip after 0.5 hrs by rotarod test; assay type: toxicity, organism-based; parameters: dose 100 mg/kg, route intraperitoneal; details: in vivo; outline: as §3
Mus musculus [21] = assay: Neurotoxicity in CF1 mouse assessed as ability to grasp rotarod at 300 mg/kg, ip after 4 hrs by rotarod test; assay type: toxicity, organism-based; parameters: dose 300 mg/kg, route intraperitoneal; details: in vivo; outline: as §4
Mus musculus [22] = assay: Neurotoxicity in CF1 mouse assessed as muscle spasms at 300 mg/kg, ip after 4 hrs by rotarod test; assay type: toxicity, organism-based, Muscle tissue; parameters: dose 300 mg/kg, route intraperitoneal; details: in vivo
Rattus norvegicus [23] = assay: Anticonvulsant activity in Sprague-Dawley rat assessed as inhibition of maximal electroshock-induced seizures at 30 mg/kg, po after 0.5 hrs; assay type: functional, organism-based; parameters: dose 30 mg/kg; outline: as §5
Rattus norvegicus [24] = assay: Anticonvulsant activity in Sprague-Dawley rat assessed as inhibition of maximal electroshock-induced seizures at 30 mg/kg, po after 4 hrs; assay type: functional, organism-based; parameters: dose 30 mg/kg; outline: as §5
Rattus norvegicus [25] = assay: Anticonvulsant activity in Sprague-Dawley rat assessed as inhibition of maximal electroshock-induced seizures at 30 mg/kg, ip after 0.5 hrs; assay type: functional, organism-based; parameters: dose 30 mg/kg
Rattus norvegicus [26] = assay: Neurotoxicity in Sprague-Dawley rat at 30 mg/kg, ip after 0.5 hrs by rotarod test; assay type: toxicity, organism-based; parameters: dose 30 mg/kg, route intraperitoneal; details: in vivo
Rattus norvegicus [27] = assay: Neurotoxicity in Sprague-Dawley rat at 30 mg/kg, ip after 1 hr by rotarod test; assay type: toxicity, organism-based; parameters: dose 30 mg/kg, route intraperitoneal; details: in vivo
Rattus norvegicus [28] = assay: Neurotoxicity in Sprague-Dawley rat at 30 mg/kg, ip after 2 hrs by rotarod test; assay type: toxicity, organism-based; parameters: dose 30 mg/kg, route intraperitoneal; details: in vivo

SMILES | MIC (Staphylococcus aureus) [µg/mL] | MIC (Enterococcus faecalis) [µg/mL] | MIC (Escherichia coli) [µg/mL] | MIC (Pseudomonas aeruginosa) [µg/mL] | MIC (Pichia kudriavzevii) [µg/mL] | MIC (Candida parapsilosis) [µg/mL] | inhibition (Mus musculus [1]) | inhibition (Mus musculus [2]) | inhibition (Mus musculus [3]) | inhibition (Mus musculus [4]) | Activity (Mus musculus [5]) | Activity (Mus musculus [6]) | Activity (Mus musculus [7]) | Activity (Mus musculus [9]) | Activity (Mus musculus [10]) | inhibition (Rattus norvegicus [12]) | Activity (Rattus norvegicus [13]) | Activity (Rattus norvegicus [14]) | Activity (Rattus norvegicus [15]) | Activity (Rattus norvegicus [16]) | further results
CC(C)C(=O)OC(Cn1ccnc1)c1ccc2ccccc2c1 (stereo not given) | 16 (≈ 51.9 µM) | 128 (≈ 415 µM) | > 1020 | > 1020 | 256 (≈ 830 µM) | 256 (≈ 830 µM) | Active | Active | inactive | Active | Non-toxic | Toxic | Toxic | Non-toxic | Non-toxic | inactive | Non-toxic | Non-toxic | Non-toxic | Non-toxic | Activity (Mus musculus [8]): Toxic; Activity (Mus musculus [11]): Non-toxic; Activity (Rattus norvegicus [17]): Non-toxic
CCCC(CCC)C(=O)OC(Cn1ccnc1)c1ccc2ccccc2c1 (stereo not given) | 8 (≈ 21.9 µM) | 16 (≈ 43.9 µM) | > 1020 | > 1020 | 1020 (≈ 2810 µM) | 1020 (≈ 2810 µM) | inactive | Active | inactive | Active | Non-toxic | Toxic | Toxic | Non-toxic | Non-toxic | inactive | Non-toxic | Non-toxic | Non-toxic | Non-toxic | inhibition (Rattus norvegicus [18]): Active; inhibition (Mus musculus [19]): Active; Activity (Mus musculus [20]): Non-toxic; Activity (Mus musculus [21]): Toxic; Activity (Mus musculus [22]): Toxic; inhibition (Rattus norvegicus [23]): inactive; inhibition (Rattus norvegicus [24]): inactive; Activity (Rattus norvegicus [17]): Non-toxic; inhibition (Rattus norvegicus [25]): Active; Activity (Rattus norvegicus [26]): Non-toxic; Activity (Rattus norvegicus [27]): Non-toxic; Activity (Rattus norvegicus [28]): Non-toxic
